Consider 25 compounds from ChEMBL document CHEMBL1151786, “Triphenylmethylamides (TPMAs): Structure-activity relationship of compounds that induce apoptosis in melanoma cells” (Bioorg Med Chem Lett, 2008).

≈ marks a conversion by molar mass, not a printed value. Calls of active or inactive are those of the source. The rule behind the calls is not given here.

One data set has as its system UACC-62. Description: Growth inhibition of human UACC62 cells after 72 hrs by SRB assay. In kind it is functional, cell-based. The note with it: UACC-62, 72 h. In short, it runs like this: (§1)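 Melanoma cells were exposed to a range of compound concentrations for 72 h. Growth inhibition was read as biomass by sulforhodamine B staining. IC50 is the average of three separate occasions, given with standard deviation, from dose–response curves.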

A further data set deals with SK-MEL-5. Description: Growth inhibition of human SK-MEL-5 cells after 72 hrs by SRB assay. Conditions: SK-MEL-5, 72 h. Format: functional, cell-based. The procedure, abridged:
as §1

Data set [1] has as its system HL-60. Description: Cell cycle arrest in human HL60 cells assessed as accumulation at G1 phase at 20 uM after 6 hrs by flow cytometry using propidium iodide staining. In kind it is functional, cell-based. The procedure, abridged:
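HL-60 cells were treated for 6 h with 20 µM compound or with vehicle alone. They were then stained with propidium iodide and analysed by flow cytometry for the percentage of cells in G0/G1, S and G2/M.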

For data set [2], the system named is U-937. In words: Antiproliferative activity against human U937 cells after 72 hrs by SRB assay. Format: functional, cell-based. The note with it: U-937, 72 h. In short, it runs like this: (§2)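 Cancer cell lines were incubated with compound for 72 h. Growth or viability was measured by a method given in the supporting information. IC50 values are averages with standard deviations from three independent experiments.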

The test system of data set [3] is HL-60. In words: Antiproliferative activity against human HL60 cells after 72 hrs by SRB assay. Format: functional, cell-based. Conditions: HL-60, 72 h. In short, it runs like this: as §2
The subject of a further data set is PC-12. Description: Antiproliferative activity against rat PC12 cells after 72 hrs by SRB assay. Format: functional, cell-based. The note with it: PC-12, 72 h. The procedure, abridged: as §2
Another data set has as its system MCF7. Description: Antiproliferative activity against human MCF7 cells after 72 hrs by SRB assay. In kind it is functional, cell-based. Conditions: MCF7, 72 h. The procedure, abridged: as §2
For data set [4], the system named is U-937. Description: Induction of apoptosis in human U937 cells assessed as nonviable necrotic cells at 100 uM after 48 hrs by flow cytometry using FITC-conjugated annexin V and propidium iodide staining relative to control. In kind it is functional. In short, it runs like this: (§3)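 U-937 cells were exposed for 48 h to 100 µM compound or to vehicle. Cells were stained with FITC-conjugated Annexin V to detect phosphatidylserine externalization and with propidium iodide to test membrane integrity, then quantified by flow cytometry. Quadrants were scored, with Annexin V-positive/propidium iodide-negative taken as early apoptotic.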

A short description of data set [5]: Aqueous solubility in phosphate-buffered saline at pH 7.4. In kind it is physicochemical. The note with it: read-out: Stability.
In data set [6] the test system is U-937. Description: Induction of apoptosis in human U937 cells assessed as viable cells at 100 uM after 48 hrs by flow cytometry using FITC-conjugated annexin V and propidium iodide staining relative to control. In kind it is functional. Conditions: U-937, 48 h, read-out: Activity. In short, it runs like this: as §3
Data set [7] relates to U-937. Description: Induction of late apoptosis in human U937 cells at 100 uM after 48 hrs by flow cytometry using FITC-conjugated annexin V and propidium iodide staining relative to control. In kind it is functional. The procedure, abridged:
as §3

Data set [8] deals with U-937. In words: Induction of early apoptosis in human U937 cells at 100 uM after 48 hrs by flow cytometry using FITC-conjugated annexin V and propidium iodide staining relative to control. In kind it is functional. In short, it runs like this:
as §3

For the compound `COC(=O)[C@@H](Cc1ccccc1)NC(=O)C(c1ccccc1)(c1ccc(OC)cc1)c1ccc(OC)cc1`, the IC50 was > 100 µM in the data set on UACC-62 and 24 µM in the data set with SK-MEL-5.
Taken in the same sequence, the figures for `O=C(CCC(c1ccccc1)(c1ccccc1)c1ccccc1)NCCc1ccccc1` were 50 µM and 5.5 µM.
For `O=C(NCCc1ccccc1)C(c1ccccc1)(c1ccc(O)cc1)c1ccc(O)cc1` the same measures were 47 µM and 8.6 µM.
Taken in the same sequence, the figures for `COC(=O)[C@@H](Cc1ccccc1)NC(=O)CCCC(c1ccccc1)(c1ccccc1)c1ccccc1` were 45 µM and 5.8 µM.
Regarding `COc1ccc(C(C(=O)NCCc2ccccc2)(c2ccccc2)c2ccc(OC)cc2)cc1`, the IC50 stood at 20 µM with UACC-62 and 14 µM in the data set with SK-MEL-5. Further, the outcome with HL-60 [1] was Active.
Turning to `O=C(NCCc1ccccc1)C(c1ccc(O)cc1)(c1ccc(O)cc1)c1ccc(O)cc1`, the half-maximal inhibitory concentration (IC50) was 71 µM with UACC-62 and 36 µM with SK-MEL-5.
For `O=C(NCCc1ccccc1)C(c1ccccc1)(c1ccccc1)c1cccs1` the same measures were 13 µM and 9 µM.
For `COC(=O)[C@@H](Cc1ccccc1)NC(=O)C1(c2ccccc2)c2ccccc2-c2ccccc21` the same measures were 27 µM and 23 µM.
Consider `O=C(NCCc1ccccc1)C(c1ccccc1)(c1ccccc1)c1ccccc1`, for which the IC50 with U-937 [2] was 9.5 µM; with HL-60 [3], 7.7 µM; with UACC-62, 8.3 µM; in the data set with PC-12, 31 µM; in the data set with MCF7 it was 7.1 µM; in the data set with SK-MEL-5 it was 5.8 µM. Moreover, the outcome with HL-60 [1] was Active.
Turning to `COC(=O)[C@@H](Cc1ccccc1)NC(=O)C(c1ccc(OC)cc1)(c1ccc(OC)cc1)c1ccc(OC)cc1`, the IC50 in the data set on UACC-62 is > 100 µM; in the data set on SK-MEL-5 it was 49 µM.
For `COc1ccc(C(C(=O)NCCc2ccccc2)(c2ccc(OC)cc2)c2ccc(OC)cc2)cc1` the same measures were > 100 µM and 20 µM.
Turning to `COC(=O)[C@@H](Cc1ccccc1)NC(=O)C(c1ccccc1)(c1ccccc1)c1ccc(OC)cc1`, the half-maximal inhibitory concentration (IC50) in the data set on UACC-62 worked out at 27 µM; with SK-MEL-5, 6.1 µM.
For `O=C(NCCc1ccccc1)C1(c2ccccc2)c2ccccc2-c2ccccc21` the same measures were 20 µM and 20 µM.
Taken in the same sequence, the figures for `COC(=O)[C@@H](Cc1ccccc1)NC(=O)C(c1ccccc1)(c1ccccc1)c1ccc(O)cc1` were 21 µM and 8.1 µM.
For `COC(=O)[C@@H](Cc1ccccc1)NC(=O)C(c1ccc(O)cc1)(c1ccc(O)cc1)c1ccc(O)cc1` the same measures were 27 µM and 13 µM.
On to `O=C(CCCC(c1ccccc1)(c1ccccc1)c1ccccc1)NCCc1ccccc1`, for which the IC50 in the data set with UACC-62 came out at 26 µM; in the data set on SK-MEL-5 it was 5.4 µM. For the same compound, the outcome in the data set with HL-60 [1] was Active.
For `COC(=O)[C@@H](Cc1ccccc1)NC(=O)C(c1ccccc1)(c1ccccc1)c1cccs1`, the concentration for half-maximal inhibition (IC50) turned out to be 21 µM in the data set with UACC-62 and 12 µM with SK-MEL-5.
Taken in the same sequence, the figures for `O=C(CC(c1ccccc1)(c1ccccc1)c1ccccc1)NCCc1ccccc1` were 50 µM and 17 µM.
Take `COC(=O)[C@@H](Cc1ccccc1)NC(=O)CCC(c1ccccc1)(c1ccccc1)c1ccccc1`: the 50% inhibitory concentration (IC50) with U-937 [2] worked out at 6.8 µM; with HL-60 [3], 6 µM; in the data set with UACC-62 it was 40 µM; in the data set on PC-12, 74 µM; in the data set with MCF7, 6.1 µM; in the data set on SK-MEL-5 it was 2.5 µM.
`COC(=O)[C@@H](Cc1ccccc1)NC(=O)C(c1ccccc1)(c1ccc(O)cc1)c1ccc(O)cc1`: the concentration for half-maximal inhibition (IC50) in the data set with UACC-62 is 20 µM; in the data set with SK-MEL-5, 6.7 µM.
Taken in the same sequence, the figures for `O=C(NCCc1ccccc1)C(c1ccccc1)(c1ccccc1)c1ccc(O)cc1` were 13 µM and 8.1 µM.
As to `O=C(NCCc1ccccc1)C(c1ccccc1)(c1ccccc1)c1ccc(O)c(O)c1`, the Activity is 12.79% in the data set on U-937 [4], 58.56% with U-937 [7] and 23.17% in the data set on U-937 [8]. For the same compound, the solubility in [5] is 80 µM (≈ 33.9 µg/mL). Moreover, in the data set with U-937 [6], the viability at 100 µM amounted to 5.48%. Moreover, the IC50 with U-937 [2] stood at 5.9 µM; with HL-60 [3] it was 6.2 µM; in the data set on UACC-62, 2.1 µM; in the data set with PC-12, 85 µM; in the data set with MCF7 it was 8.1 µM; in the data set on SK-MEL-5 it was 4.2 µM. In addition, the result in the data set with HL-60 [1] was Active.
Turning to `COC(=O)[C@@H](Cc1ccccc1)NC(=O)C(c1ccccc1)(c1ccccc1)c1ccccc1`, in data set [5], the solubility amounted to 20 µM (≈ 8.99 µg/mL). In addition, the IC50 in the data set on U-937 [2] is 7.2 µM; in the data set on HL-60 [3], 7.3 µM; in the data set on UACC-62 it was 14 µM; in the data set with PC-12, 16 µM; with MCF7, 8 µM; in the data set with SK-MEL-5 it was 5.7 µM. Further, the outcome in the data set on HL-60 [1] was Active.
`COC(=O)[C@@H](Cc1ccccc1)NC(=O)CC(c1ccccc1)(c1ccccc1)c1ccccc1`: the IC50 with UACC-62 was > 100 µM; in the data set with SK-MEL-5 it was 5.1 µM.
`COc1ccc(C(C(=O)NCCc2ccccc2)(c2ccccc2)c2ccccc2)cc1`: the IC50 is 13 µM in the data set on UACC-62 and 29 µM in the data set with SK-MEL-5. Besides, in the data set with HL-60 [1], the outcome was Active.
